Rev-RRE block: disrupts HIV-1 Rev binding to RRE RNA. P05866. actives 0.79% (n = 97,000). Rev peptide-RRE RNA binding, FRET. inhibition, % at 8 µM;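 active = inhibition above the screen-wide mean plus 3 SD, cut at about 35% in these data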;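 note: 0% = median DMSO wells and 100% = median Neomycin B control wells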
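assay system = Cy5-tagged RRE RNA duplex with fluorescein-tagged Rev peptide | incubation = 5 + 15 min at 25 °C | also added = labelled Rev peptide | measure = % inhibition of FRET ratio versus controls | benchmarks = DMSO wells as 0% and neomycin B wells as 100% inhibition | measured by = FRET fluorescence readout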
LYP inh 2: inhibitors of human LYP (PTPN22) phosphatase. recombinant LYP catalytic domain, DiFMUP fluorescence. inhibition, % at 2 µM. actives 0.21% (n = 96,000);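 active = inhibition at 2 µM at or above a set limit, the screen mean plus 3 SD, cut at about 24% in these data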;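 note: 0% = DMSO with enzyme and 100% = enzyme fully blocked by orthovanadate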
Pyk2 oligo antag: Pyk2 (human) oligomerization antagonism; AID 1347419; Q14289; Q293 cells, Pyk2 FERM NanoBiT luminescence; hits give low values; actives 0.83% (n = 99,000); z-score (the deposit names both 25 µM and 10 µM);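 active = Z-score of -3 or lower, scaled per plate to the spread of control and sample wells; inactive = z-score above -3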;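 note: negative z-score means lost luminescence so less FERM oligomerization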
Target sequence (Q14289 whole entry, looked up): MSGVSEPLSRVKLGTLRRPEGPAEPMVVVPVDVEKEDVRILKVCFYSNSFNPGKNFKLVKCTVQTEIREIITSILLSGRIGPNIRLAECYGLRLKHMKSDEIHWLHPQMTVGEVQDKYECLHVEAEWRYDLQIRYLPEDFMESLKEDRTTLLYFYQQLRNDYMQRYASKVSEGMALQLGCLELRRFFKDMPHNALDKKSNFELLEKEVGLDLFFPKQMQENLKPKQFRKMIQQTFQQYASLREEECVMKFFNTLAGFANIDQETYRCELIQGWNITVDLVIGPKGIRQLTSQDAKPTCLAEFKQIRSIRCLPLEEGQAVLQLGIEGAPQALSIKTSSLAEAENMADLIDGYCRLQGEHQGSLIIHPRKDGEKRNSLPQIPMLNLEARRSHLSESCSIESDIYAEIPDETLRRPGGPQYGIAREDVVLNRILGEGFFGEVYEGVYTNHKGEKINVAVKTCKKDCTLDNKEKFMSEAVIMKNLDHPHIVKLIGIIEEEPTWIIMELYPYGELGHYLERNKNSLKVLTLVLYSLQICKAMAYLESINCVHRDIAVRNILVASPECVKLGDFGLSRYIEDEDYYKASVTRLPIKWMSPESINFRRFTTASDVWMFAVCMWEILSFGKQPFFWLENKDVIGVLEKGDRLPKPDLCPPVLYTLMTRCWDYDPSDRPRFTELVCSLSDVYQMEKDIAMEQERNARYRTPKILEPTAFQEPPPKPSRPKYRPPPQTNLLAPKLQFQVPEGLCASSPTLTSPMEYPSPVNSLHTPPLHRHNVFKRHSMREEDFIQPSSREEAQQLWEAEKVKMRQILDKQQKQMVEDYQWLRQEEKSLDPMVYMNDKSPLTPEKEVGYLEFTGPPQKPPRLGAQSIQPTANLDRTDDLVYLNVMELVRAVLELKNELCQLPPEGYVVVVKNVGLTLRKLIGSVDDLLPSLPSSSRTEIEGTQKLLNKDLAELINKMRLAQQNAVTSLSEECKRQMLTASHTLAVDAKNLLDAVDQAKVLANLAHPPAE
LYP act: activators of human LYP (PTPN22) phosphatase; Q9Y2R2; recombinant LYP, DiFMUP fluorescence; 0 = plate median, 100 = signal doubled; activation, % at 2 µM; actives 0.11% (n = 96,000); AID 697;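 active = activation at 2 µM above a set limit, the mean plus 5 SD, cut at about 37% in these data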
Starred values were filed as active, the others as inactive; . = not tested or not shown; [ ] = another dose, or the depositor's remark. The list is not random: actives were taken first. Their share in the collection is about 1.8%.

SMILES | Rev-RRE block | LYP inh 2 | Pyk2 oligo antag | LYP act
CCOC(=O)c1sc(N)c(C#N)c1COC(=O)CNC(=O)c1cc(OC)c(OC)c(OC)c1 | 53.3* | 1.6 | -0.42 | -3.2
Cc1cc(C(=O)COC(=O)c2ccccc2O)c(C)n1Cc1cccs1 | 2.8 | -3.1 | -0.41 | 3.7
COc1c2occc2c(OC)c2c(=O)cc(C(F)(F)C(F)(F)F)oc12 | -1.0 | 1.3 | -3.21* | -3.3
COc1ccc2c(c1)CCCC21NC(=O)NC1=O (configuration not stated) | 8.6 | -13.9 | 0.13 | 9.4
O=C(CN1CCC(NC(=O)Nc2ccccc2-c2ccccc2)CC1)NCc1ccco1 | . | . | 0.73 | .
O=C(Nc1ccc(Cc2ccncc2)cc1)C1CCC(N2C(=O)C3C4C=CC(C5CC45)C3C2=O)CC1 (configuration not stated) | 1.8 | 6.0 | -4.15* | -3.5
Cc1cc2n(c1)CCn1c(C)ccc1-2 | 45.7* | -2.4 | . | 2.5
COc1cccc(C(c2nnnn2Cc2ccccc2)N2CCN(C(=O)c3ccco3)CC2)c1OC (configuration not stated) | 7.2 | 3.0 | -0.55 | 1.0
CCn1cc(C(=O)NCc2ccccc2)c(=O)c2cc(F)c(N3CCN(C(=O)c4ccco4)CC3)cc21 | 0.0 | -8.3 | -2.09 | 11.2
COc1cccc(C(=O)N(Cc2ccccc2)Cc2cc3cc4c(cc3[nH]c2=O)OCCO4)c1 | 3.7 | 5.9 | -3.3* | -1.9
O=C1c2cccc3c(N4CCCCC4)ccc(c23)C(=O)N1c1ccc(Cl)cn1 | 120.9*[fluorescence artefact?] | -4.3 | . | 6.4
O=C(Cc1cccs1)N(Cc1cccs1)C1(C(=O)NC2CCCCC2)CCCCC1 | 3.1 | 1.1 | -4.52* | -1.4
CCOC(=O)c1ccc(N2C(=O)c3n[nH]c(C)c3C2c2ccccn2)cc1 (configuration not stated) | -1.2 | -4.6 | . | 4.7
C=C(C)COc1ccc(-c2nc(N)ncc2Oc2ccccc2OCC)c(O)c1 | 6.2 | 4.7 | -4.45* | -6.4
COc1cccc(/C=C2/CN(C)CC3=C2OC(N)=C(C#N)C3c2cccc(OC)c2)c1 (configuration not stated) | 54.5* | -6.5 | -0.47 | -1.1
CC(=O)NC(c1cccc([N+](=O)[O-])c1)c1c(OC(C)=O)ccc2ccccc12 (configuration not stated) | -1.1 | -1.1 | -1.94 | 2.0
COc1ccc(S(=O)(=O)N(CC(=O)NCC2CCCO2)c2ccc(F)cc2)cc1OC (configuration not stated) | 0.0 | -20.2 | 1.15 | 24.3
CCOC(=O)C1=C(C)N=c2s/c(=C\c3cccn3C)c(=O)n2C1c1cccc(OC)c1OC (configuration not stated) | 88.2*[fluorescence artefact?] | 8.5 | -0.5 | -5.3
CCCSc1nc(C)c(-c2csc(C(C#N)=C3CCCC3)n2)cc1C#N | 12.4 | 25.8* | -0.36 | -26.6
COc1ccc(NC(=O)COC(=O)c2c3c(nc4ccccc24)CCCC3)cc1Cl | 4.1 | 8.5 | -4.62* | -6.9
O=C1CCN2C=Nc3cccc4ccc1c2c34 | 129.7*[fluorescence artefact?] | 1.1 | 0.43 | -1.7
CSc1nc(NC(C)=O)nc(C)c1Br | -1.7 | -3.9 | 0.13 | 2.9
O=C(Cn1c(=O)n(-c2ccccc2)c(=O)n1CC(=O)N1CCCCC1)N1CCCCC1 | 8.7 | 2.5 | 0.33 | -3.4
CCOC(=O)c1nc2cc3n(c(C)c-2c1C)C(C)C(CC)=C3C (configuration not stated) | 4.8 | -2.4 | 0.07 | 1.9
COc1ccnc(NCc2ccc(Cl)cc2)c1C#N | 0.7 | -3.0 | -3.56* | 6.3
SMILES | Rev-RRE block | LYP inh 2 | Pyk2 oligo antag | LYP act
Cc1[nH]nc2c1C1(C(=O)N(Cc3ccc(Cl)cc3)c3ccccc31)C(C#N)=C(N)O2 (configuration not stated) | 12.3 | 6.9 | -1.47 | -8.8
COc1cc([C@@H]2[C@H]3CNCC=C3C(C#N)=C(N)C2(C#N)C#N)ccc1OC(C)C | 49.9* | -5.8 | -0.19 | 2.3
COc1ccc2oc(=O)c(-c3nnc(NCc4ccco4)s3)cc2c1 | 43.0* | 21.9 | 1.11 | -21.1
O=C1c2ccccc2C(=O)c2c1oc(C(F)(F)F)c2C(=O)c1ccccc1 | 15.6 | 2.2 | -2.93 | 0.3
N#Cc1cccc(NC(=O)CSc2ccccc2)c1 | 2.5 | 8.0 | 1.83 | -8.7
CN1CCCCc2c1[nH]c1ccccc1c2=O | 5.1 | 0.6 | 0.13 | -3.9
C=CCn1c(=O)/c(=C/c2ccc(C)o2)s/c1=C(/C#N)C(=O)c1ccccc1 | 117.6*[fluorescence artefact?] | 0.3 | -0.76 | -3.2
Cc1csc(-c2cnn(-c3ccccc3)c2NC(=O)c2ccc(C(F)(F)F)cc2)n1 | 8.5 | 1.4 | -0.78 | -0.3
NNC(=O)CN1C(c2ccc(Cl)cc2)=Nc2ccc(Br)cc2C1c1ccccc1 (configuration not stated) | 5.3 | 9.5 | -3.35* | -7.5
Cc1nn(C(C)C(=O)O)c2ccccc12 (configuration not stated) | 2.8 | -15.1 | 0.17 | 14.7
COC(=O)CN1C(c2ccccc2)=Nc2ccc(Cl)cc2C1c1ccccc1 (configuration not stated) | 12.8 | 0.6 | -3.05* | -1.0

Assay outcomes (PubChem BioAssay)
